ChEMBL document CHEMBL4619741, “Screening of chalcone analogs with anti-depressant, anti-inflammatory, analgesic, and COX-2-inhibiting effects” (Bioorg Med Chem Lett, 2020)
The source made the active and inactive calls. The rule behind the calls is not given here.

Legend:
Mus musculus [1] = assay: Antidepressant activity in mouse assessed as immobility time at 30 mg/kg, ip by forced swimming test (reference value: 172.3 +/- 9.67 sec); format: functional
Mus musculus [2] = assay: Antiinflammatory activity against dimethylbenzene-induced ear edema mouse model assessed as inhibition of ear edema at 30 mg/kg, ip pretreated with compounds followed by dimethylbenzene challenge relative to control; format: functional
Procedure, shortened: (§1)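 Intraperitoneal dosing (test agents 30 mg/kg, reference 3 mg/kg) given before topical dimethylbenzene to mouse ear. Ear inflammation was measured by weight (mg), and inhibition was expressed as percent versus control at 60 min.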

Mus musculus [3] = assay: Antidepressant activity in mouse assessed as change in norepinephrine level at 30 mg/kg, ip; format: functional, organism-based
Procedure, shortened: (§2)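 Mice under stress treated intraperitoneally (30 mg/kg), alongside normal-vehicle and stress-vehicle groups; serotonin, norepinephrine and dopamine levels measured; n = 8 per group; values as mean ± SEM; significance tested against stress vehicle and normal vehicle.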

Mus musculus [4] = assay: Antidepressant activity in mouse assessed as reduction in duration of immobility at 30 mg/kg, ip relative to control; format: functional
Mus musculus [5] = assay: Antidepressant activity in mouse assessed as change in dopamine level at 30 mg/kg, ip; format: functional, organism-based; procedure, shortened: as §2
[6] = target: T1, Prostaglandin G/H synthase 1 (Ovis aries, UniProt P05979); assay: Inhibition of ovine COX1 by ELISA
T1 sequence (P05979 whole entry): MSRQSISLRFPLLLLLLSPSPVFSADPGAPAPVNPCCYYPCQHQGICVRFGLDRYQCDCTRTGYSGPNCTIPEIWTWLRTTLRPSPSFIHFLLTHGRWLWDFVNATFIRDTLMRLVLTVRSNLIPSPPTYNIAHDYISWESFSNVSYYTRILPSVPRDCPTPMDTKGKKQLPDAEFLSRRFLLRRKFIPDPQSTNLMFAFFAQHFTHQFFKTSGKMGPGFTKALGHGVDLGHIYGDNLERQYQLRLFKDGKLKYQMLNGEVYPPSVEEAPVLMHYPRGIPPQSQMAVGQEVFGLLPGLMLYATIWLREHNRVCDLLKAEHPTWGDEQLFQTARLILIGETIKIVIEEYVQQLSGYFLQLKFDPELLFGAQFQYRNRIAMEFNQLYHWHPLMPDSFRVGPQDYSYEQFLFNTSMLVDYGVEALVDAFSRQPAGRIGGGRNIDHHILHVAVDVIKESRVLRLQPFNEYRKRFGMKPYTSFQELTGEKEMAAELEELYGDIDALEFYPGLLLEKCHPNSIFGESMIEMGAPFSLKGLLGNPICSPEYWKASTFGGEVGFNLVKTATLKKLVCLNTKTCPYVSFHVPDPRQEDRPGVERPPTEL
Procedure, shortened: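 Ovine COX-1 inhibition followed through enzyme peroxidase activity with a colorimetric enzyme immunoassay kit; IC50 values determined; mean and SD of three measurements.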

Mus musculus [7] = assay: Antidepressant activity in mouse assessed as increase in serotonin level at 30 mg/kg, ip; format: functional, organism-based; procedure, shortened: as §2
Mus musculus [8] = assay: Analgesic activity in mouse assessed as inhibition of acetic acid-induced writhing at 3 mg/kg, ip relative to control; format: functional
Mus musculus [9] = assay: Antiinflammatory activity against dimethylbenzene-induced ear edema mouse model assessed as inhibition of ear edema at 3 mg/kg, ip pretreated with compounds followed by dimethylbenzene challenge relative to control; format: functional; procedure, shortened: as §1
Mus musculus [10] = assay: Antidepressant activity in mouse assessed as reduction in duration of immobility at 3 mg/kg, ip relative to control; format: functional
Mus musculus [11] = assay: Antidepressant activity in mouse assessed as increase in serotonin level at 3 mg/kg, ip; format: functional, organism-based
Mus musculus [12] = assay: Antidepressant activity in mouse assessed as immobility time at 3 mg/kg, ip by forced swimming test (reference value: 172.3 +/- 9.67 sec); format: functional
Mus musculus [13] = assay: Antidepressant activity in mouse assessed as change in norepinephrine level at 3 mg/kg, ip; format: functional, organism-based
Mus musculus [14] = assay: Antidepressant activity in mouse assessed as change in dopamine level at 3 mg/kg, ip; format: functional, organism-based

SMILES | Time (Mus musculus [1]) [s] | inhibition in vivo at 30 mg/kg (Mus musculus [2]) [%] | inhibition in vivo at 30 mg/kg (Mus musculus [4]) [%] | also measured
COc1ccc(/C=C/C(=O)c2c(C)nc3ccccc3c2-c2ccccc2)cc1O | 52.3 | 65.5 | – | –
Cc1nc2ccccc2c(-c2ccccc2)c1C(=O)/C=C/c1ccc(O)cc1 | 79.3 | 78.8 | – | –
Cc1nc2ccccc2c(-c2ccccc2)c1C(=O)/C=C/c1ccc(F)cc1F | 51.5 | 65.8 | – | –
Cc1nc2ccccc2c(-c2ccccc2)c1C(=O)/C=C/c1ccc(C(C)C)cc1 | 22.8 | 76.8 | 86.8 | Activity (Mus musculus [3]): inactive; Activity (Mus musculus [5]): inactive; IC50 [6]: 8.95 µM; Activity (Mus musculus [7]): Active
Cc1nc2ccccc2c(-c2ccccc2)c1C(=O)/C=C/c1cccc(F)c1 | 38.3 | 69.2 | 77.8 | –
Cc1nc2ccccc2c(-c2ccccc2)c1C(=O)/C=C/c1cccc(O)c1 | 32.8 | 65.2 | 80 | –
Cc1nc2ccccc2c(-c2ccccc2)c1C(=O)/C=C/c1ccc(Cl)cc1Cl | 31.5 | 81.3 | 81 | –
COc1cccc(/C=C/C(=O)c2c(C)nc3ccccc3c2-c2ccccc2)c1 | 48.5 | 74.6 | – | –
COc1ccc2c(c1)c(CC(=O)O)c(C)n2C(=O)c1ccc(Cl)cc1 [INDOMETHACIN] | – | – | – | inhibition in vivo at 3 mg/kg (Mus musculus [8]): 78.3%; inhibition in vivo at 3 mg/kg (Mus musculus [9]): 51.1%
Cc1nc2ccccc2c(-c2ccccc2)c1C(=O)/C=C/c1ccc(F)cc1 | 25.8 | 88.3 | 85 | Activity (Mus musculus [3]): inactive; Activity (Mus musculus [5]): inactive; IC50 [6]: 10.2 µM; Activity (Mus musculus [7]): Active
CNCCC(Oc1ccc(C(F)(F)F)cc1)c1ccccc1 (stereo unspecified) [FLUOXETINE] | – | – | – | inhibition in vivo at 3 mg/kg (Mus musculus [10]): 48.9%; Activity (Mus musculus [11]): Active; Time (Mus musculus [12]): 88.1 s; Activity (Mus musculus [13]): inactive; Activity (Mus musculus [14]): inactive
Cc1cccc(/C=C/C(=O)c2c(C)nc3ccccc3c2-c2ccccc2)c1 | 57.5 | 67.1 | – | –
Cc1nc2ccccc2c(-c2ccccc2)c1C(=O)/C=C/c1ccc([N+](=O)[O-])cc1 | 46.8 | 42.9 | 72.8 | –
Cc1nc2ccccc2c(-c2ccccc2)c1C(=O)/C=C/c1cccc(Br)c1 | 13.8 | 72.9 | 92 | –
Cc1nc2ccccc2c(-c2ccccc2)c1C(=O)/C=C/c1ccccc1F | 49.3 | 81.2 | – | –
COc1ccc(/C=C/C(=O)c2c(C)nc3ccccc3c2-c2ccccc2)cc1 | 83.5 | 66.7 | – | –
Cc1nc2ccccc2c(-c2ccccc2)c1C(=O)/C=C/c1ccc(Br)cc1 | 75.8 | 74.1 | – | –
Cc1nc2ccccc2c(-c2ccccc2)c1C(=O)/C=C/c1ccc(Cl)cc1 | 29.3 | 85.5 | 83 | –
Cc1ccc(/C=C/C(=O)c2c(C)nc3ccccc3c2-c2ccccc2)cc1 | 63 | 61.3 | – | –
Cc1nc2ccccc2c(-c2ccccc2)c1C(=O)/C=C/c1ccccc1Br | 60.3 | 55 | – | –
Cc1nc2ccccc2c(-c2ccccc2)c1C(=O)/C=C/c1cccc(Cl)c1 | 48.5 | 53.6 | – | –
Cc1ccccc1/C=C/C(=O)c1c(C)nc2ccccc2c1-c1ccccc1 | 86.3 | 70.9 | – | –
Cc1nc2ccccc2c(-c2ccccc2)c1C(=O)/C=C/c1ccc(N(C)C)cc1 | 47.5 | 69.7 | – | –
Cc1nc2ccccc2c(-c2ccccc2)c1C(=O)/C=C/c1c(Cl)cccc1Cl | 52 | 46.7 | – | –
COc1ccccc1/C=C/C(=O)c1c(C)nc2ccccc2c1-c1ccccc1 | 109.3 | 62.1 | – | –
Cc1nc2ccccc2c(-c2ccccc2)c1C(=O)/C=C/c1ccccc1Cl | 136.3 | 73.2 | – | –
